ABCB1 block: ABCB1 efflux pump inhibitors, primary screen, cell-based, multiplex, flow cytometry, ABCG2 counter-screen. 190,000 tested, 0.067% active. ATP-dependent translocase ABCB1 (Homo sapiens), P08183. CCRF-Adr cells, JC-1 efflux. inhibition, % at 6.6 µM; in the data active = inhibition above about 40%;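 also: higher value means more JC-1 retained so stronger ABCB1 efflux block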
Efa HMGR inh: inhibitors of E. faecalis class II HMGR, primary screen, biochemical, Enterococcus faecalis. 190,000 tested, 0.41% active. purified E. faecalis HMGR, NADPH absorbance 340 nm kinetic. inhibition, % at 10 µM. HMG-CoA reductase (Enterococcus faecalis, mvaE);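 active = inhibition above a set limit, the median over all tested compounds plus 3 SD, cut at about 9.5% in these data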;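 also: enzyme runs in reverse so mevalonate oxidation gives rising NADPH absorbance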
ABCG2 block: ABCG2 efflux pump inhibitors, primary screen, multiplex with ABCB1, IgMXP3 cells, flow cytometry; Broad substrate specificity ATP-binding cassette transporter ABCG2 (Homo sapiens), Q9UNQ0; JC-1 efflux; inhibition, % at 6.6 µM; 190,000 tested, 0.1% active;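 active = inhibition above 80%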
Target sequence (Q9UNQ0 whole entry, looked up): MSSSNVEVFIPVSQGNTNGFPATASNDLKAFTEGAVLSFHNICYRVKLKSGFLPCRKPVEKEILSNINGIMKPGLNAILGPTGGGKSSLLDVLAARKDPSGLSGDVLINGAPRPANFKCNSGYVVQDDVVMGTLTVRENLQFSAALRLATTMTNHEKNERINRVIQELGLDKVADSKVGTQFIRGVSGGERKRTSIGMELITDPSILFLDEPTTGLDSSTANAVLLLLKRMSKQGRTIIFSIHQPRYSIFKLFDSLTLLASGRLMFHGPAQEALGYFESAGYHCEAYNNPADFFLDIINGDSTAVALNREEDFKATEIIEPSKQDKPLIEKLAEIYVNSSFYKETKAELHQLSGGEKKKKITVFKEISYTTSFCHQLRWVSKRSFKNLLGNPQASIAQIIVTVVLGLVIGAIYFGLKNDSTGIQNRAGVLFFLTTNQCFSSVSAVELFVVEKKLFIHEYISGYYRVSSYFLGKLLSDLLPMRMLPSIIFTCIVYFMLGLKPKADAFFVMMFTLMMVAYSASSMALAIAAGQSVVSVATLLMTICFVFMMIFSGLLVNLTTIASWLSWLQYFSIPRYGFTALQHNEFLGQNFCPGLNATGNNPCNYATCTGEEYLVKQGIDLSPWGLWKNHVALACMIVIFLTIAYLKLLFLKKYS
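Test system: IgMXP3 (ABCG2) plus far-red-tagged CCRF-Adr (ABCB1) cells. Reagent: JC-1 dye as substrate. Timing: 10 min exposure at 25 °C with rotation, no wash. Measured by: flow cytometric JC-1 green MFI at 530 nm. Read-out: percent efflux inhibition, scaled nicardipine 100% to DMSO 0%. Control set: nicardipine and DMSO wells.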
HSV augment: enhancers of HSV replication in host cells, fold increase, host cell viability; HSV replication augmentation in cells; 220,000 tested, 0.005% active; maximum fold increase; AID 1956, 2009; in the data active = maximum fold increase above about 1.5; tested in PC3 cells
Large screens that a line does not name were inactive. An excerpt weighted towards active compounds, which were near 0.49% of everything screened.

Cc1ccc(C2(C)NC(=O)N(CC(=O)Nc3c(C)n(C)n(-c4ccccc4)c3=O)C2=O)cc1 (centres undefined)	Efa HMGR inh 13
Cc1c(NC(=O)CN2C(=O)NC(C)(c3ccccc3)C2=O)c(=O)n(-c2ccccc2)n1C (centres undefined)	none
CC1(C(=O)NCCN2CCOCC2)C=CC2(CCCCC2)N1C(=O)c1ccccc1 (centres undefined)	Efa HMGR inh 9.7
Cc1ccc(S(=O)(=O)N2CCCC(C(=O)NCc3ccco3)C2)cc1Cl (centres undefined)	Efa HMGR inh 13
CN(C(=O)CCN1C(=O)C(C)(C)Nc2ccccc21)c1ccccc1	Efa HMGR inh 36
COc1ccccc1OCCNc1nc2c(c(=O)n(C)c(=O)n2C)n1C	none
Cc1ccc(C(=O)CC2(O)C(=O)N(C)c3ccccc32)s1 (centres undefined)	Efa HMGR inh 14
CCN(CC)C(=S)NC(=O)c1ccc(F)cc1	none
O=C(NCc1ccccc1Cl)c1cc([N+](=O)[O-])ccc1Cl	Efa HMGR inh 19
COc1ccccc1C(=O)N1c2ccccc2Sc2ccccc21	none
CCc1c(O)nc(SCC(=O)N(CC)CC)[nH]c1=O	none
CN1C(=O)C(O)(CC(=O)c2cccs2)c2ccccc21 (centres undefined)	none
C/C(CCC(=O)OC[C@H]1O[C@H](C#Cc2ccccc2)C=C[C@@H]1Oc1ccc(C)cc1)=N\O[C@@H](C)CN1CCCCc2nc(C)c(C)cc21	none (no result: HSV augment)
Cn1cc([N+](=O)[O-])c(C(=O)Nc2ccc(C3CCCCC3)cc2)n1	Efa HMGR inh 11
CCOc1ccccc1C1CC(=O)Nc2c1c(=O)n(C)c(=O)n2C (centres undefined)	none
Cc1ccc(OCC(O)CN2C(=O)NC(C)(C)C2=O)cc1 (centres undefined)	Efa HMGR inh 14
CCOc1ccccc1Nc1nc2ccccc2n1C(C)C	none
CN1C(=O)C(O)(CC(=O)/C=C\c2ccc3c(c2)OCO3)c2ccccc21 (centres undefined)	Efa HMGR inh 11
Cn1c(=O)[nH]c(=O)c2c1nc(CN1CCN(c3cccc(Cl)c3)CC1)n2CCCc1ccccc1	none
COc1ccc(/C=C(\C#N)C(=O)C(C)(C)n2cncn2)cc1	none
C[C@H]1[C@H](C)CC[C@]2(C(=O)O)CC[C@]3(C)C(=CC[C@@H]4[C@@]5(C)C[C@@H](O)[C@H](O)C(C)(C)[C@@H]5CC[C@]43C)[C@H]12	Efa HMGR inh 18
CN(C)CCOc1cc(Cl)cc(Cl)c1	none
O=[N+]([O-])c1ccc(C2Oc3ccccc3C3CC(c4ccccc4)=NN32)s1 (centres undefined)	none
CCOC(=O)CNC(=O)CN1C(=O)CC(c2ccccc2)S(=O)(=O)c2ccccc21 (centres undefined)	Efa HMGR inh 11
Cc1ccc(NC(=O)c2ccc3nc[nH]c3c2)c(O)c1	Efa HMGR inh 16
Cc1cccc(C(=O)NC(CC(=O)O)c2ccc(OC3CCCC3)cc2)c1[N+](=O)[O-] (centres undefined)	none
O=C(Cn1cc(SCc2cccc(Cl)c2)c2ccccc21)N1CCOCC1	none
Cc1ccc(-n2c(SCC(=O)NCc3ccco3)nc3c(sc4ccccc43)c2=O)cc1	none
COCCNC(=O)C1(C)C=CC2(CCCCC2)N1C(=O)c1ccccc1 (centres undefined)	none
CN(Cc1nc(-c2cnccn2)no1)C1CC(C)(C)NC(C)(C)C1	Efa HMGR inh 18
O=C(Nc1ccccc1)Nc1ccc2ocnc2c1	Efa HMGR inh 18
C[C@H]1[C@H](C)CC[C@]2(C(=O)O)CC[C@]3(C)C(=CC[C@@H]4[C@@]5(C)CC[C@H](O)C(C)(C)[C@@H]5CC[C@]43C)[C@H]12	none (no result: ABCB1 block, Efa HMGR inh, ABCG2 block)
Cn1c(=O)c2c(nc(NCCOc3ccc(C(C)(C)C)cc3)n2C)n(C)c1=O	Efa HMGR inh 13
O=C(Nc1ccc(F)cc1)C1CC(=O)n2cnnc2N1 (centres undefined)	Efa HMGR inh 9.7
O=C(COc1ccccc1C(=O)Nc1ccccc1)c1ccc(Br)cc1	Efa HMGR inh 10
O=C(COc1ccccc1C(=O)Nc1ccccc1)c1ccc(F)cc1	none
Cn1cc([N+](=O)[O-])c(C(=O)Nc2ccc(-c3nc4ccccc4[nH]3)cc2)n1	Efa HMGR inh 12
COC(=O)C1=C(C)N(Cc2ccco2)C(=O)N[C@@H]1c1ccccc1	Efa HMGR inh 11
O=C(O)/C(=C\c1ccc(Br)cc1)c1ccc(S(=O)(=O)N2CCCCC2)s1	none (no result: HSV augment)
O=C1c2ccccc2C(=O)N1CCN1CCCCC1	Efa HMGR inh 19 (no result: HSV augment)
O=C(Nc1ccc(N2CCCCC2)cc1)c1ccc2c(c1)OCCO2	Efa HMGR inh 27
O=C(c1cccnc1)N1c2ccccc2Sc2ccccc21	Efa HMGR inh 12
C/C(=N\NC(=O)CSc1ncccn1)c1ccc2c(c1)OCCO2	none
Cc1nc2ccccc2n1CCC(=O)Nc1cccc(F)c1	none
O=C(N/N=C/c1cc([N+](=O)[O-])ccc1O)C12CC3CC(CC(C3)C1)C2	Efa HMGR inh 13
CN1CCN(C(=O)C2=C[C@@H](C3CC3)C[C@@H](OCc3ccc(CO)cc3)O2)CC1	Efa HMGR inh 9.8
CCCCn1c(CN2CCN(c3cccc(Cl)c3)CC2)nc2c1c(=O)[nH]c(=O)n2C	Efa HMGR inh 9.8 (no result: HSV augment)
COc1cc(Cl)c(C)cc1NC(=O)c1cc(S(=O)(=O)N(C)C)ccc1N1CCCC1	none
Cc1ccc(S(=O)(=O)CCCS(=O)(=O)c2ccc(C)cc2)cc1	Efa HMGR inh 11
CC(=O)c1cc2c(cc1N/C(=N/S(=O)(=O)c1ccccc1)c1ccc(Cl)cc1)OCO2	Efa HMGR inh 13
CC(=O)Oc1cc(C(C)C)c(OCCN(C)C)cc1C	Efa HMGR inh 9.7
CCCC(C)c1nnc(NC(=O)CN2C(=O)c3ccccc3C2=O)s1 (centres undefined)	none
CC(=O)c1cc2c(cc1NS(=O)(=O)c1ccccc1)OCO2	none
CCC1CCCCN1S(=O)(=O)c1ccc(NC(=O)c2cccs2)cc1 (centres undefined)	Efa HMGR inh 11
COc1ccc(OC)c(Cc2nnc(CCC(=O)NCc3ccsc3)o2)c1	Efa HMGR inh 9.7
OC(CNCC(c1ccc(Cl)cc1Cl)c1c[nH]c2ccccc12)c1ccccc1 (centres undefined)	none (no result: HSV augment)
CCN(CC)C(=S)NC(=O)c1cccnc1	Efa HMGR inh 18
O=C(Nc1ccc(F)cc1)C1CC(=O)n2ncnc2N1 (centres undefined)	none
Cc1c(NC2(c3nnnn3-c3ccc(Br)cc3)CCCCC2)c(=O)n(-c2ccccc2)n1C	Efa HMGR inh 23
O=C(C1=C[C@H](C2CC2)C[C@H](OCc2ccc(CO)cc2)O1)N1CCOCC1	none
COc1ccc(NC(=O)c2ccc3nc[nH]c3c2)c(OC)c1	none
O=C(CN1C(=O)CC(c2ccccc2)S(=O)(=O)c2ccccc21)N1CCOCC1 (centres undefined)	none
